Screening data from PubChem BioAssay.
PRMT1 FP inh = inhibitors of human PRMT1; Q99873; recombinant PRMT1, activity-based probe fluorescence polarization; inhibition, % at 2.79 µM; 370,000 compounds, 1.3% hits; AID 652257;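 active = inhibition above about 21% made by adding two undisclosed values, limit read from the data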
Target sequence (Q99873 whole entry, looked up): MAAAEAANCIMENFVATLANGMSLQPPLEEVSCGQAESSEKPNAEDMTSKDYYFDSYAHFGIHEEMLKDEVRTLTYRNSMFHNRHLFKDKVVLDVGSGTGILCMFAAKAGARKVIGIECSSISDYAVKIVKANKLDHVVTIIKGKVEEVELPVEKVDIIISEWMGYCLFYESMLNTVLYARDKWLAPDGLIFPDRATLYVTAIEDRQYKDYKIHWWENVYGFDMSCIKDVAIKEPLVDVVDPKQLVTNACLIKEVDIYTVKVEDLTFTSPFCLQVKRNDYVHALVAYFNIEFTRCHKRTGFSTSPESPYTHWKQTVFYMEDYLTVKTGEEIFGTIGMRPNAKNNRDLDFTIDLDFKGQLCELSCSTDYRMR
mABHD4 FP = inhibits mouse alpha/beta hydrolase domain 4; Q8VD66; purified mABHD4, FP-Rh probe fluorescence polarization; inhibition, % at 8.92 µM; 370,000 compounds, 0.54% hits; AID 720543;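 active = inhibition exceeding the mean over every tested compound plus 3 SD, cut at about 30% in these data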
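Material: mouse ABHD4 enzyme, wild type; Benchmarks: S159A mutant high control, sample median low control; Buffer or medium: HEPES pH 7.0, NaCl, Pluronic buffer; Signal: fluorescence polarization; Read-out: percent inhibition of probe binding, normalized to plate controls; Timing: pre-incubation 45 min, probe exposure 60 min, at 25 °C; Dosing: 8.92 µM, single dose.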
HTRA1 inh = HTRA1 (human) protease inhibition; Q92743; recombinant HTRA1, FP-rhodamine activity-based probe, fluorescence polarization; inhibition, % at 5.96 µM; 340,000 compounds, 0.5% hits; in the data active = inhibition above about 36%
TCR CD3 inh = blocks the human TCR-CD3 interaction. TAMRA-labeled TCR probe fluorescence, biochemical. inhibition, % at 9.4 µM. 360,000 compounds, 0.37% hits. AID 651800; in the data active = inhibition above about 19%;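 note: recombinant mutant TCR 2C K166C tagged with TAMRA read by polarization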
SIAE inh = human SIAE inhibition, primary screen. Q9HAT2. SIAE FP-Rh probe binding, fluorescence polarization. inhibition, % at 9.66 µM. 370,000 compounds, 0.69% hits;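 active = inhibition above a cutoff: mean of compounds within the control limits plus 3 SD of those, cut at about 17% in these data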
SIAE confirm = confirmation of human SIAE inhibitors. shares compounds with SIAE inh. SIAE FP-Rh activity-based probe, fluorescence polarization. inhibition, % at 9.66 µM. 2,300 compounds, 13% hits. AID 1117263;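 active = mean inhibition of the replicates above the hit cutoff set in the primary screen, cut at about 17% in these data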;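 note: inhibitors lower polarization as more probe stays unbound to SIAE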
Each line names hits and unclear results; the compound was inactive in the other large screens (follow-up assays come after a bar, where shown). A selection: hits, their analogues and other compounds. The true share with any hit is near 2.6%.

CCN1CCN(C(=O)/C(=C/c2ccco2)NC(=O)c2ccccc2)CC1	SIAE inh 18.4 | SIAE confirm inactive
Cc1cccc(NC(=O)CN2C(=O)N/C(=C/c3cc(C)n(C(C)C)c3C)C2=O)c1	SIAE inh 23 | SIAE confirm inactive
Cc1cccc(C)c1NC(=O)c1c(O)c2ccccc2[nH]c1=O	none
COC(=O)CCCNC(=O)CCc1nnc(-c2ccc(-c3ccccc3)cc2)o1	SIAE inh 18.1 | SIAE confirm inactive
CCOC(=O)CC1=C(C(=O)OCC)C(c2cccnc2)C(C#N)=C(N)O1 (stereo unspecified)	SIAE inh 17 | SIAE confirm inactive
CCOC(=O)c1c(OCC)[nH]c2c1cc(O)c1ccccc12	SIAE inh 28 | SIAE confirm inactive
COc1ccc(CCN2CCCn3c2nc2c3c(=O)n(CC(C)C)c(=O)n2C)cc1OC	none
CCNc1nc2c(c(=O)[nH]c(=O)n2C)n1CCCc1ccccc1	none
CCC(NC(=O)c1cccc2c1C(=O)N(Cc1cccnc1)C2)c1ccccc1 (stereo unspecified)	none (no result: HTRA1 inh, TCR CD3 inh)
COC(=O)[C@H]1C[C@@H]1[C@H](NC(=O)[C@H]1C[C@@H]1[C@H](NC(=O)OCc1ccccc1)c1ccccc1)c1ccccc1	SIAE inh 19.5 | SIAE confirm inactive
CN1C[C@@H]2[C@@H]3C(=O)N(C)C(=O)[C@@H]3[C@](C)(C1=O)N2C(=O)c1ccc(Br)cc1	none
CC1=C(C(=O)O)N2C(=O)C(NC(=O)c3ccn(C)n3)C2SC1 (stereo unspecified)	none
Fc1cccc(NC(=S)N2CCn3cccc3C2c2cccnc2)c1 (stereo unspecified)	SIAE inh 25 | SIAE confirm inactive
Cc1ccc2nc(CN(C)C(=O)[C@@H](Cc3ccccc3)NC(=O)[C@H]3O[C@@H](n4cnc(C(N)=O)n4)[C@H](O)[C@@H]3O)[nH]c2c1	SIAE inh 68 (no result: HTRA1 inh) | SIAE confirm 74
CCC1OC(C(C)C)Cc2[nH][nH]c(=O)c21 (stereo unspecified)	SIAE inh 17.4 (no result: HTRA1 inh) | SIAE confirm inactive
Cc1cc(C)nc(SCC(=O)c2ccc(F)cc2)n1	none
CC(=NCc1cccc(Cl)c1)c1nc(-c2ccco2)oc1O	SIAE inh 21 | SIAE confirm inactive
COc1ccccc1OCCSc1nc2ccccc2n1CC(N)=O	SIAE inh 17 | SIAE confirm inactive
COc1cccc(NC(=O)N2CCN(S(C)(=O)=O)CC2)c1	none
COc1cc(OC)c2c(=O)c3c(C(=O)O)c(O)ccc3oc2c1	none (no result: HTRA1 inh)
O=C(Cc1cn(Cc2ccccc2)c2ccccc12)Nc1ccc(Nc2cccnc2)cc1	SIAE inh 26 (no result: HTRA1 inh) | SIAE confirm 28
Cc1nc(SC(C)C(=O)c2c(N)n(C)c(=O)n(C)c2=O)c2c(C)c(C)sc2n1 (stereo unspecified)	none
Nc1cccc(C2=Nc3cccc4cccc(c34)N2)c1	SIAE inh 44.6 | SIAE confirm inactive
CCN1C(=O)/C(=C2/C(=O)N3c4c(cc(OC(C)=O)cc42)C(C)=CC3(C)C)SC1=S	SIAE inh 17 | SIAE confirm inactive
CCc1ccccc1NNC(=O)c1snnc1C	SIAE inh 17 (no result: HTRA1 inh) | SIAE confirm inactive
CN(C)N1C(N)=C(C#N)C(c2ccccc2F)C2=C1CC(C)(C)CC2=O (stereo unspecified)	SIAE inh 24.8 | SIAE confirm inactive
COc1ccccc1CNc1nc(NCc2ccccc2OC)c2sccc2n1	SIAE inh 20 (no result: HTRA1 inh) | SIAE confirm inactive
O=C(O)CCCCCCNC(=O)c1cncc(O)c1	SIAE inh 23.1 | SIAE confirm inactive
O=C(Nc1ccc(Cl)cc1)Nc1cc(S(=O)(=O)N2CCOCC2)ccc1N1CCCC1	none
CC(=O)c1ccc(NC(=O)CCCN2C(=O)C(c3ccccc3)Oc3cccnc32)cc1 (stereo unspecified)	none
Cn1ccc(NS(=O)(=O)c2cc(Br)ccc2Br)n1	none
CN(CCc1ccccn1)C(=O)[C@@H](Cc1ccccc1)NC(=O)[C@H]1O[C@@H](n2ccc(=O)[nH]c2=O)[C@H](O)[C@@H]1O	none (no result: HTRA1 inh)
O=C(CSc1nc2c(c(=O)n1-c1ccccc1)SCC2)NCC1CCCO1 (stereo unspecified)	SIAE inh 31 | SIAE confirm inactive
CS(=O)(=O)c1ccc(Cl)c(NC(=O)c2cccc(N3C(=O)CCC3=O)c2)c1	SIAE inh 19.3 | SIAE confirm inactive
CNC(=O)c1c(NC(=O)c2ccc(S(=O)(=O)N3CCCCC3C)cc2)sc2c1CCN(C)C2 (stereo unspecified)	SIAE inh 17 | SIAE confirm inactive
O=C(CSC1CC(=O)N(c2ccc(C(=O)O)cc2)C1=O)Nc1ccc2ccccc2c1 (stereo unspecified)	none
COc1cc(/C=C/CNC[C@H]2O[C@@H](n3cnc4c(=O)[nH]c(N)nc43)[C@H](O)[C@@H]2O)ccc1O	none (no result: HTRA1 inh)
CC(NC(=O)COC(=O)C12CC3CC(CC(Br)(C3)C1)C2)c1ccccc1 (stereo unspecified)	none
COc1ccccc1OC[C@H](O)CO	none
COc1ccc(C2CC(=O)Nc3ccccc3S2(=O)=O)cc1OC (stereo unspecified)	SIAE inh 18 | SIAE confirm inactive
CC1CCN(C(=O)c2ncn3c2C(=O)N[C@H](C)C3)CC1	none (no result: HTRA1 inh)
O=C(/C=C/[C@H]1O[C@@H](n2ccc(=O)[nH]c2=O)[C@H](O)[C@@H]1O)NCCN1CCCCC1	none (no result: HTRA1 inh)
CCCCC(=O)NCCNC(=O)c1cc(OCC(F)(F)F)ccc1OCC(F)(F)F	SIAE inh 26 | SIAE confirm inactive
Cc1nc(=S)c2c([nH]1)-c1ccccc1CC21CCCCC1	none (no result: HTRA1 inh)
O=S1(=O)c2cc(Cl)ccc2N2CCC[C@@H]2CN1Cc1ccc(Cl)c(Cl)c1	none (no result: HTRA1 inh)
O=C(COC(=O)c1ccco1)NC1CCCC1	none
O=C(Nc1ccc(F)cc1)N1CCCCCC1	SIAE inh 18 | SIAE confirm inactive
O=C(COC(=O)c1cnccn1)N=c1sccn1Cc1ccccc1Cl	SIAE inh 20 | SIAE confirm inactive
CC(C)(C)S(=O)N1C[C@@H]2CC(=O)C(CCO)=C2[C@H]1CCO (stereo partly specified)	none (no result: HTRA1 inh)
COC(=O)C1=NN(C(=O)c2ccc(Br)cc2)C(O)(C(C)(C)C)C1 (stereo unspecified)	none
COc1ccc(N2C(=O)CSC2c2cccc(OC)c2OC)cc1 (stereo unspecified)	SIAE inh 23 | SIAE confirm inactive
COc1cc(C(=O)C(=O)c2ccc(OC)c(OC)c2)ccc1O	none
CCn1c(=O)n(CC)c2cc(N3CCCC3)c(NC(=O)c3ccc(F)cc3)cc21	SIAE inh 18 | SIAE confirm inactive
